Test results from ChEMBL document CHEMBL5370639, “Structure-Based Lead Optimization of Enterovirus D68 2A Protease Inhibitors” (J Med Chem, 2023).

What was measured:
[1] = Inhibition of Enterovirus D68 US/KY/14-18953 2A protease expressed in Escherichia coli BL21(DE3) using Dabcyl-KIRIVNT/GPGEGGE-Edans as substrate incubated for 2 hrs by FRET assay
enterovirus D68 [2] = assay: Antiviral activity against enterovirus D68 US/MO/14-18947 infected in human RD cells assessed as reduction in virus induced cytopathic effect by neutral red staining based CPE assay; format: functional, organism-based; details: Enterovirus D, US/MO/14-18947, RD
How it was run: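 RD cells seeded overnight to ~90% confluency, washed with PBS containing Mg/Ca, infected with virus in DMEM/2% FBS/30 mM MgCl2 for at least 1 h at 33 °C, then compound added. Cells stained with 66 μg/mL neutral red for 2 h; uptake read at 540 nm. EC50 from dose-response fit; mean ± SD of two independent experiments, three repeats each.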

[3] = Cytotoxicity against human RD cells assessed as reduction in cell viability by neutral red staining based CPE assay; format: toxicity; details: RD cells
How it was run: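 Uninfected RD cells, grown overnight to ~90% confluency, treated with compound under otherwise the same handling as the antiviral assay. Viability by neutral red uptake (66 μg/mL, 2 h, absorbance 540 nm). CC50 from best-fit dose-response curve; mean ± SD of two independent experiments, three repeats each.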

[4] = Binding affinity to Enterovirus D68 US/KY/14-18953 2A protease expressed in Escherichia coli BL21(DE3) assessed as inhibition constant using Dabcyl-KIRIVNT/GPGEGGE-Edans as substrate incubated for 2 hrs by FRET assay
How it was run: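 Progression-curve kinetics: FRET substrate at 40 μM final in 50 mM Tris pH 7.0, 100 mM NaCl, 2 mM DTT, 10% glycerol with varying inhibitor; reaction started by adding 2Apro to 0.4 μM final. Fluorescence (ex 360/40, em 460/40 nm) read every 71 s for 2 h at 30 °C. Curves fitted by the Morrison equation or an earlier-described equation.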

enterovirus D68 [5] = assay: Antiviral activity against enterovirus D68 US/MO/14-18947 infected in human RD cells assessed as reduction in virus plaque formation measured after 3 days by neutral red staining assay; format: functional, organism-based; details: Enterovirus D, US/MO/14-18947, RD, 72 h
How it was run: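 RD cells infected with virus in DMEM/2% FBS/30 mM MgCl2 for at least 1 h at 33 °C, then given compound under a 1.2% avicel microcrystalline cellulose overlay. Cells stained after 3 days and plaques counted. EC50 from curve fitting; mean ± SD of two repeats.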

IC50 [1] [nM]	Structure (SMILES)	EC50 (enterovirus D68 [2]) [nM]	CC50 [3] [nM]	Ki [4] [nM]	EC50 (enterovirus D68 [5]) [nM]
360	CCC[C@H](NC(=O)[C@@H]1[C@H]2CCC[C@H]2CN1C(=O)[C@@H](NC(=O)[C@@H](NC(=O)OCc1ccccc1)C1CCCCC1)C(C)(C)C)C(=O)C(=O)NC1CC1	830	> 150000	–	–
180	CC(C)(C)Oc1ccc(C[C@H](NC(=O)[C@@H]2[C@H]3CCC[C@H]3CN2C(=O)[C@@H](NC(=O)CC23CC4CC(CC(C4)C2)C3)C(C)(C)C)C(=O)C(=O)NC2CC2)cc1	1730	9790	–	–
180	CC(C)(C)[C@H](NC(=O)CC12CC3CC(CC(C3)C1)C2)C(=O)N1C[C@@H]2CCC[C@@H]2[C@H]1C(=O)N[C@@H](Cc1c[nH]c2ccccc12)C(=O)C(=O)NC1CC1	280	> 150000	–	–
350	CC(C)(C)[C@H](NC(=O)CC12CC3CC(CC(C3)C1)C2)C(=O)N1C[C@@H]2CCC[C@@H]2[C@H]1C(=O)N[C@H](C(=O)C(=O)NC1CC1)c1ccc(F)cc1	780	24100	–	–
120	COC[C@H](NC(=O)[C@@H]1[C@H]2CCC[C@H]2CN1C(=O)[C@@H](NC(=O)CC12CC3CC(CC(C3)C1)C2)C(C)(C)C)C(=O)C(=O)NC1CC1	2290	23200	–	–
160	CCC[C@H](NC(=O)[C@@H]1[C@H]2CCC[C@H]2CN1C(=O)[C@@H](NC(=O)NC12CC3CC(CC(C3)C1)C2)C(C)(C)C)C(=O)C(=O)NC1CC1	700	42200	–	–
940	CCC[C@H](NC(=O)[C@@H]1[C@H]2CCC[C@H]2CN1C(=O)[C@@H](NC(C)=O)C(C)(C)C)C(=O)C(=O)NC1CC1	4650	> 150000	–	–
90	CCC[C@H](NC(=O)[C@@H]1[C@H]2CCC[C@H]2CN1C(=O)[C@@H](NC(=O)CC1CCCCC1)C(C)(C)C)C(=O)C(=O)NC1CC1	380	> 150000	–	–
400	CCC[C@H](NC(=O)[C@@H]1[C@H]2CCC[C@H]2CN1C(=O)[C@@H](NC(=O)CC12CC3CC(CC(O)(C3)C1)C2)C(C)(C)C)C(=O)C(=O)NC1CC1	1850	> 150000	–	–
230	CC(C)(C)[C@H](NC(=O)CC12CC3CC(CC(C3)C1)C2)C(=O)N1C[C@@H]2CCC[C@@H]2[C@H]1C(=O)N[C@H](C(=O)C(=O)NC1CC1)c1ccccc1	570	35800	–	–
740	CC(C)(C)[C@H](NC(=O)CC12CC3CC(CC(C3)C1)C2)C(=O)N1C[C@@H]2CCC[C@@H]2[C@H]1C(=O)NC1(C(=O)C(=O)NC2CC2)CCCCC1	1010	> 150000	–	–
120	CCC[C@H](NC(=O)[C@@H]1[C@H]2CCC[C@H]2CN1C(=O)[C@@H](NC(=O)CC1C2CC3CC(C2)CC1C3)C(C)(C)C)C(=O)C(=O)NC1CC1 (some centres undefined)	180	> 150000	–	–
760	CCC[C@H](NC(=O)[C@@H]1[C@H]2CCC[C@H]2CN1C(=O)[C@@H](NC(=O)/C=C/c1ccccc1)C(C)(C)C)C(=O)C(=O)NC1CC1	3990	> 150000	–	–
100	CCC[C@H](NC(=O)[C@@H]1[C@H]2CCC[C@H]2CN1C(=O)[C@@H](NC(=O)CC1CCCC1)C(C)(C)C)C(=O)C(=O)NC1CC1	700	> 150000	–	–
140	CC(C)(C)[C@H](NC(=O)CC12CC3CC(CC(C3)C1)C2)C(=O)N1C[C@@H]2CCC[C@@H]2[C@H]1C(=O)N[C@@H](CC1CC1)C(=O)C(=O)NC1CC1	230	34900	–	–
90	CC(C)[C@H](NC(=O)[C@@H]1[C@H]2CCC[C@H]2CN1C(=O)[C@@H](NC(=O)CC12CC3CC(CC(C3)C1)C2)C(C)(C)C)C(=O)C(=O)NC1CC1	160	> 150000	–	–
120	CC(C)(C)[C@H](NC(=O)CC12CC3CC(CC(C3)C1)C2)C(=O)N1C[C@@H]2CCC[C@@H]2[C@H]1C(=O)N[C@@H](Cc1ccsc1)C(=O)C(=O)NC1CC1	240	28200	–	–
> 20000	CC(C)(C)[C@H](NC(=O)[C@@H]1[C@H]2CCC[C@H]2CN1C(=O)[C@@H](NC(=O)CC12CC3CC(CC(C3)C1)C2)C(C)(C)C)C(=O)C(=O)NC1CC1	> 30000	> 150000	–	–
1320	CCC[C@@H](C#N)NC(=O)[C@@H]1[C@H]2CCC[C@H]2CN1C(=O)[C@@H](NC(=O)CC12CC3CC(CC(C3)C1)C2)C(C)(C)C	3920	> 150000	–	–
250	CCC[C@H](NC(=O)[C@@H]1[C@H]2CCC[C@H]2CN1C(=O)[C@@H](NC(=O)Cc1ccccc1)C(C)(C)C)C(=O)C(=O)NC1CC1	1970	> 150000	–	–
140	CCC[C@H](NC(=O)[C@@H]1[C@H]2CCC[C@H]2CN1C(=O)[C@@H](NC(=O)CC1CCC(F)(F)CC1)C(C)(C)C)C(=O)C(=O)NC1CC1	750	> 50000	–	–
1160	CCC[C@H](NC(=O)[C@@H]1[C@H]2CCC[C@H]2CN1C(=O)[C@@H](NC(=O)NC(C)(C)C)C(C)(C)C)C(=O)C(=O)NC1CC1	–	–	–	–
190	CC(C)(C)[C@H](NC(=O)CC12CC3CC(CC(C3)C1)C2)C(=O)N1C[C@@H]2CCC[C@@H]2[C@H]1C(=O)N[C@H](C(=O)C(N)=O)C1CCCCC1	140	> 150000	–	–
760	CCC[C@H](NC(=O)[C@@H]1[C@H]2CCC[C@H]2CN1C(=O)[C@@H](NC(=O)OCc1ccccc1)C(C)(C)C)C(=O)C(=O)NC1CC1	2900	> 150000	–	–
–	CCC[C@H](NC(=O)[C@H](CC1CCCCC1)NC(=O)[C@@H](NC(=O)CC12CC3CC(CC(C3)C1)C2)C(C)(C)C)C(=O)C(=O)NC1CC1	> 290	290	–	–
4810	CC(C)(C)[C@H](NC(=O)CC12CC3CC(CC(C3)C1)C2)C(=O)N1C[C@@H]2CCC[C@@H]2[C@H]1C(=O)NC1(C(=O)C(=O)NC2CC2)CCC1	3230	> 150000	–	–
> 20000	CC(C)(C)[C@H](NC(=O)CC12CC3CC(CC(C3)C1)C2)C(=O)N1C[C@@H]2CCC[C@@H]2[C@H]1C(=O)N[C@@H](Cc1ccc(F)cc1)C(=O)c1nc2ccccc2s1	> 30000	> 150000	–	–
150	CCC(C)[C@H](NC(=O)[C@@H]1[C@H]2CCC[C@H]2CN1C(=O)[C@@H](NC(=O)CC12CC3CC(CC(C3)C1)C2)C(C)(C)C)C(=O)C(=O)NC1CC1 (some centres undefined)	160	> 150000	–	13.5
4350	CCC[C@H](NC(=O)[C@@H]1[C@H]2CCC[C@H]2CN1C(=O)OCc1ccccc1)C(=O)C(=O)NC1CC1	25900	> 150000	–	–
–	CCC[C@H](NC(=O)[C@@H](NC(=O)[C@@H](NC(=O)CC12CC3CC(CC(C3)C1)C2)C(C)(C)C)C1CCCCC1)C(=O)C(=O)NC1CC1	> 1840	1840	–	–

Structure (SMILES)	IC50 [1] [nM]	EC50 (enterovirus D68 [2]) [nM]	CC50 [3] [nM]	Ki [4] [nM]	EC50 (enterovirus D68 [5]) [nM]
CC(C)C[C@H](NC(=O)[C@@H]1[C@H]2CCC[C@H]2CN1C(=O)[C@@H](NC(=O)CC12CC3CC(CC(C3)C1)C2)C(C)(C)C)C(=O)C(=O)NC1CC1	260	260	26300	–	–
CCC[C@H](NC(=O)[C@@H]1[C@H]2CCC[C@H]2CN1C(=O)[C@@H](NC(=O)CC12CC3CC(CC(C3)C1)C2)C(C)(C)C)C(=O)C(=O)NC1CC1	80	160	36200	58.6	–
CC(C)(C)[C@H](NC(=O)NC12CC3CC(CC(C3)C1)C2)C(=O)N1C[C@@H]2CCC[C@@H]2[C@H]1C(=O)N[C@@H](Cc1ccc(F)cc1)C(=O)C(=O)NC1CC1	160	350	21300	–	–
CC(C)(C)[C@H](NC(=O)CC12CC3CC(CC(C3)C1)C2)C(=O)N1C[C@@H]2CCC[C@@H]2[C@H]1C(=O)N[C@H](C=O)Cc1ccc(F)cc1	1820	1300	17300	276	–
CC(C)(C)[C@H](NC(=O)CC12CC3CC(CC(C3)C1)C2)C(=O)N1C[C@@H]2CCC[C@@H]2[C@H]1C(=O)N[C@@H](Cc1ccc(F)cc1)C(=O)C(=O)NC1CC1	150	190	14100	–	–
